Experiments:
SIRPα = assay: CD47-Fc inhibition assay; format: binding, human; settings: THP-1 macrophages, 1 μM or 50 μM peptide 1 h, Fc-receptor blockade, 2 μg/mL CD47-Fc, anti-Fc fluorescence, n = 2 sets of triplicates
human THP-1 macrophages = format: cell-based
[1] = tested on: mouse-derived J774A.1 macrophages; format: cell-based
How it was run: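 J774A.1 macrophages plated 24 h in RPMI with 10% FBS, then treated with test compound (20 nM, 1 μM or 50 μM) for 1 h at 37 °C and washed; positive control was 5 μg/mL rat anti-mouse SIRPα. Human RBCs were EDTA-washed, opsonized with 20 μg/mL rabbit anti-RBC IgG (1 h, RT), and PKH26-labelled. They were added at 10:1 for 1 h at 37 °C, then fixed and Hoechst-stained for fluorescence imaging.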

“nS-wt: CD47's eight amino acid binding loop, wild-type nano-Self peptide, C-terminal amide” was tested, and the “level of inhibition of CD47-Fc binding to macrophages” value (SIRPα) was “inhibited”, the “phagocytosis levels at maximum peptide concentration” value (human THP-1 macrophages; 50 μM peptide, opsonized RBCs) was “well above those for nS-X and nS-XX controls” and the “macrophages that internalize opsonized RBCs, peptide combined with anti-RBC” value (human THP-1 macrophages; maximum peptide concentration (50 μM), anti-RBC ~133 nM, n = 3) was ~ 30%. For the same substance, the “phagocytosis compared with anti-CD47” value (human THP-1 macrophages; saturating peptide, opsonized RBCs) was “gives the same result as anti-CD47”, the “phagocytosis by mouse macrophages” value ([1]; J774A.1 macrophages, opsonized RBCs, high concentrations (50 μM)) was “matches anti-CD47 blockade effects” and the “effective activity in the mouse macrophage assay relative to the human assay” value ([1]; weaker in mouse than in human macrophages) was ~ 100 fold.

— PMC8489566 (ACS nano, 2020)
